Values joined by “and” are separate entries in the source; they are usually repeats but may differ in a detail not shown here. Equal values may be shown once.
System: Fibroblast
Test: Multiplex assay against human fibroblast
Type: toxicity, cell-based
Details: number of replicates 2
Summary of the method: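 Cells were classed with CellPathfinder machine-learning gating, first as Hoechst high-intensity objects or normal cells, then (normal cells) as healthy, pyknosed or fragmented nuclei, and finally (pyknosed cells) as mitotic or apoptotic. Staining of live cells at seeding used Hoechst33342, BioTracker Green Microtubule Cytoskeleton Dye, MitoTracker Red and Annexin V Alexa Fluor 680, with imaging on a CQ1 microscope at 37°C and 5% CO2 after compound addition. Tubulin, mitochondrial-mass and membrane-permeability phenotypes are per cents of healthy-nucleus cells.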

[1] = 12 h, 1 µM, compound concentration 1 uM
[2] = 12 h, 10 µM, compound concentration 10 uM
[3] = 24 h, 1 µM, compound concentration 1 uM
[4] = 24 h, 10 µM, compound concentration 10 uM
[5] = 48 h, 1 µM, compound concentration 1 uM
[6] = 48 h, 10 µM, compound concentration 10 uM

Question: How did the “Population Apoptotic (%)” value [1] turn out when CN[C@@H]1CC[C@@H](c2ccc(Cl)c(Cl)c2)c2ccccc21.Cl was run?
Answer: 43% and 37%

Question: And the “Population Fragmented Nuclei (%)” value [1]?
Answer: 14% and 18%

Question: What about the “Population Healthy Nuclei (%)” value [1] of the same molecule?
Answer: 55% and 62%

Question: What about the “Population Hoechst High Intensity Objects (%)” value [1] of the same molecule?
Answer: 0%

Question: What about the “Population Membrane Permeable-Phenotype (%)” value [1] of the same molecule?
Answer: 12% and 9%

Question: And the “Population Mitochondria Different-Phenotype (%)” value [1]?
Answer: 2% and 0%

Question: What about the “Population Mitotic Cells (%)” value [1] of the same molecule?
Answer: 56% and 62%

Question: And the “Population Normal (%)” value [1]?
Answer: 100% and 99%

Question: And the “Population Pyknosed Nuclei (%)” value [1]?
Answer: 29% and 19%

Question: And the “Population Tubulin-Different-Phenotype (%)” value [1]?
Answer: 37% and 20%

Question: What about the “Total Cell Count” value [1] of the same molecule?
Answer: 194

Question: What about the “Population Apoptotic (%)” value [2] of the same molecule?
Answer: 28% and 53%

Question: What about the “Population Fragmented Nuclei (%)” value [2] of the same molecule?
Answer: 17% and 15%

Question: What about the “Population Healthy Nuclei (%)” value [2] of the same molecule?
Answer: 56% and 55%

Question: What about the “Population Hoechst High Intensity Objects (%)” value [2] of the same molecule?
Answer: 0%

Question: And the “Population Membrane Permeable-Phenotype (%)” value [2]?
Answer: 11% and 8%

Question: And the “Population Mitochondria Different-Phenotype (%)” value [2]?
Answer: 10% and 14%

Question: What about the “Population Mitotic Cells (%)” value [2] of the same molecule?
Answer: 71% and 46%

Question: And the “Population Normal (%)” value [2]?
Answer: 100% and 99%

Question: And the “Population Pyknosed Nuclei (%)” value [2]?
Answer: 26% and 28%

Question: What about the “Population Tubulin-Different-Phenotype (%)” value [2] of the same molecule?
Answer: 82% and 77%

Question: And the “Population Apoptotic (%)” value [3]?
Answer: 43% and 40%

Question: And the “Population Fragmented Nuclei (%)” value [3]?
Answer: 16% and 17%

Question: What about the “Population Healthy Nuclei (%)” value [3] of the same molecule?
Answer: 57% and 65%

Question: What about the “Population Hoechst High Intensity Objects (%)” value [3] of the same molecule?
Answer: 0% and 1%

Question: What about the “Population Membrane Permeable-Phenotype (%)” value [3] of the same molecule?
Answer: 8% and 2%

Question: What about the “Population Mitochondria Different-Phenotype (%)” value [3] of the same molecule?
Answer: 1% and 4%

Question: What about the “Population Mitotic Cells (%)” value [3] of the same molecule?
Answer: 56% and 60%

Question: What about the “Population Normal (%)” value [3] of the same molecule?
Answer: 99% and 98%

Question: What about the “Population Pyknosed Nuclei (%)” value [3] of the same molecule?
Answer: 25% and 16%

Question: What about the “Population Tubulin-Different-Phenotype (%)” value [3] of the same molecule?
Answer: 39% and 19%

Question: And the “Population Apoptotic (%)” value [4]?
Answer: 53% and 65%

Question: What about the “Population Fragmented Nuclei (%)” value [4] of the same molecule?
Answer: 13% and 15%

Question: And the “Population Healthy Nuclei (%)” value [4]?
Answer: 56% and 53%

Question: And the “Population Hoechst High Intensity Objects (%)” value [4]?
Answer: 0%

Question: And the “Population Membrane Permeable-Phenotype (%)” value [4]?
Answer: 7% and 5%

Question: And the “Population Mitochondria Different-Phenotype (%)” value [4]?
Answer: 29% and 49%

Question: And the “Population Mitotic Cells (%)” value [4]?
Answer: 46% and 34%

Question: What about the “Population Normal (%)” value [4] of the same molecule?
Answer: 100% and 99%

Question: And the “Population Pyknosed Nuclei (%)” value [4]?
Answer: 30% and 32%

Question: And the “Population Tubulin-Different-Phenotype (%)” value [4]?
Answer: 89% and 88%

Question: And the “Total Cell Count” value [4]?
Answer: 212 and 201

Question: What about the “Population Apoptotic (%)” value [5] of the same molecule?
Answer: 78% and 55%

Question: What about the “Population Fragmented Nuclei (%)” value [5] of the same molecule?
Answer: 21% and 22%

Question: And the “Population Healthy Nuclei (%)” value [5]?
Answer: 60% and 64%

Question: And the “Population Hoechst High Intensity Objects (%)” value [5]?
Answer: 0%

Question: And the “Population Membrane Permeable-Phenotype (%)” value [5]?
Answer: 2% and 3%

Question: What about the “Population Mitochondria Different-Phenotype (%)” value [5] of the same molecule?
Answer: 0%

Question: What about the “Population Mitotic Cells (%)” value [5] of the same molecule?
Answer: 21% and 44%

Question: And the “Population Normal (%)” value [5]?
Answer: 99%

Question: And the “Population Pyknosed Nuclei (%)” value [5]?
Answer: 17% and 12%

Question: What about the “Population Apoptotic (%)” value [6] of the same molecule?
Answer: 75% and 88%

Question: And the “Population Fragmented Nuclei (%)” value [6]?
Answer: 12% and 14%

Question: And the “Population Healthy Nuclei (%)” value [6]?
Answer: 66% and 51%

Question: What about the “Population Hoechst High Intensity Objects (%)” value [6] of the same molecule?
Answer: 1% and 0%

Question: What about the “Population Membrane Permeable-Phenotype (%)” value [6] of the same molecule?
Answer: 11% and 1%

Question: What about the “Population Mitochondria Different-Phenotype (%)” value [6] of the same molecule?
Answer: 40% and 47%

Question: What about the “Population Mitotic Cells (%)” value [6] of the same molecule?
Answer: 24% and 11%

Question: What about the “Population Normal (%)” value [6] of the same molecule?
Answer: 98% and 100%

Question: And the “Population Pyknosed Nuclei (%)” value [6]?
Answer: 21% and 34%

Question: And the “Population Tubulin-Different-Phenotype (%)” value [6]?
Answer: 84% and 69%

Question: And the “Total Cell Count” value [6]?
Answer: 196

Question: With CCn1c(-c2nonc2N)nc2cncc(C(=O)N3CC[C@H](N)C3)c21.Cl as the molecule, how does the “Population Apoptotic (%)” value [1] read?
Answer: 33% and 45%

Question: What about the “Population Fragmented Nuclei (%)” value [1] of the same molecule?
Answer: 6% and 11%

Question: And the “Population Healthy Nuclei (%)” value [1]?
Answer: 73% and 74%

Question: What about the “Population Hoechst High Intensity Objects (%)” value [1] of the same molecule?
Answer: 0%

Question: What about the “Population Membrane Permeable-Phenotype (%)” value [1] of the same molecule?
Answer: 6% and 1%

Question: And the “Population Mitochondria Different-Phenotype (%)” value [1]?
Answer: 0% and 1%

Question: What about the “Population Mitotic Cells (%)” value [1] of the same molecule?
Answer: 66% and 54%

Question: And the “Population Normal (%)” value [1]?
Answer: 100%

Question: What about the “Population Pyknosed Nuclei (%)” value [1] of the same molecule?
Answer: 19% and 13%

Question: And the “Population Tubulin-Different-Phenotype (%)” value [1]?
Answer: 2% and 4%

Question: What about the “Total Cell Count” value [1] of the same molecule?
Answer: 202 and 240

Question: What about the “Population Apoptotic (%)” value [2] of the same molecule?
Answer: 9% and 19%

Question: What about the “Population Fragmented Nuclei (%)” value [2] of the same molecule?
Answer: 6% and 12%

Question: What about the “Population Healthy Nuclei (%)” value [2] of the same molecule?
Answer: 65% and 67%

Question: What about the “Population Hoechst High Intensity Objects (%)” value [2] of the same molecule?
Answer: 0%

Question: What about the “Population Membrane Permeable-Phenotype (%)” value [2] of the same molecule?
Answer: 3% and 1%

Question: And the “Population Mitochondria Different-Phenotype (%)” value [2]?
Answer: 1% and 2%

Question: And the “Population Mitotic Cells (%)” value [2]?
Answer: 90% and 80%

Question: What about the “Population Normal (%)” value [2] of the same molecule?
Answer: 99% and 100%

Question: What about the “Population Pyknosed Nuclei (%)” value [2] of the same molecule?
Answer: 28% and 20%

Question: What about the “Population Tubulin-Different-Phenotype (%)” value [2] of the same molecule?
Answer: 11% and 6%

Question: What about the “Total Cell Count” value [2] of the same molecule?
Answer: 196 and 295

Question: What about the “Population Apoptotic (%)” value [3] of the same molecule?
Answer: 50% and 69%

Question: And the “Population Fragmented Nuclei (%)” value [3]?
Answer: 4% and 10%

Question: And the “Population Healthy Nuclei (%)” value [3]?
Answer: 83% and 78%

Question: And the “Population Hoechst High Intensity Objects (%)” value [3]?
Answer: 0%

Question: And the “Population Membrane Permeable-Phenotype (%)” value [3]?
Answer: 4% and 2%

Question: What about the “Population Mitochondria Different-Phenotype (%)” value [3] of the same molecule?
Answer: 0%

Question: And the “Population Mitotic Cells (%)” value [3]?
Answer: 50% and 30%

Question: What about the “Population Normal (%)” value [3] of the same molecule?
Answer: 100%

Question: And the “Population Pyknosed Nuclei (%)” value [3]?
Answer: 11%

Question: What about the “Population Tubulin-Different-Phenotype (%)” value [3] of the same molecule?
Answer: 2% and 5%

Question: What about the “Total Cell Count” value [3] of the same molecule?
Answer: 191 and 224

Question: What about the “Population Apoptotic (%)” value [4] of the same molecule?
Answer: 23%

Question: What about the “Population Fragmented Nuclei (%)” value [4] of the same molecule?
Answer: 8% and 10%

Question: And the “Population Healthy Nuclei (%)” value [4]?
Answer: 76% and 77%

Question: What about the “Population Hoechst High Intensity Objects (%)” value [4] of the same molecule?
Answer: 0%

Question: What about the “Population Membrane Permeable-Phenotype (%)” value [4] of the same molecule?
Answer: 2% and 0%

Question: And the “Population Mitochondria Different-Phenotype (%)” value [4]?
Answer: 4% and 2%

Question: And the “Population Mitotic Cells (%)” value [4]?
Answer: 76%

Question: And the “Population Normal (%)” value [4]?
Answer: 100%

Question: And the “Population Pyknosed Nuclei (%)” value [4]?
Answer: 15% and 11%

Question: And the “Population Tubulin-Different-Phenotype (%)” value [4]?
Answer: 10% and 3%

Question: And the “Total Cell Count” value [4]?
Answer: 196 and 266

Question: What about the “Population Apoptotic (%)” value [5] of the same molecule?
Answer: 86% and 66%

Question: And the “Population Fragmented Nuclei (%)” value [5]?
Answer: 6% and 10%

Question: And the “Population Healthy Nuclei (%)” value [5]?
Answer: 85%

Question: And the “Population Hoechst High Intensity Objects (%)” value [5]?
Answer: 0%

Question: What about the “Population Membrane Permeable-Phenotype (%)” value [5] of the same molecule?
Answer: 3% and 2%

Question: And the “Population Mitochondria Different-Phenotype (%)” value [5]?
Answer: 0%

Question: What about the “Population Mitotic Cells (%)” value [5] of the same molecule?
Answer: 13% and 33%

Question: What about the “Population Normal (%)” value [5] of the same molecule?
Answer: 100%

Question: What about the “Population Pyknosed Nuclei (%)” value [5] of the same molecule?
Answer: 7% and 4%

Question: What about the “Population Tubulin-Different-Phenotype (%)” value [5] of the same molecule?
Answer: 1% and 3%

Question: And the “Total Cell Count” value [5]?
Answer: 196 and 220

Question: What about the “Population Apoptotic (%)” value [6] of the same molecule?
Answer: 57% and 69%

Question: What about the “Population Fragmented Nuclei (%)” value [6] of the same molecule?
Answer: 11% and 9%

Question: And the “Population Healthy Nuclei (%)” value [6]?
Answer: 72% and 80%

Question: What about the “Population Hoechst High Intensity Objects (%)” value [6] of the same molecule?
Answer: 0%

Question: What about the “Population Membrane Permeable-Phenotype (%)” value [6] of the same molecule?
Answer: 2% and 1%

Question: And the “Population Mitochondria Different-Phenotype (%)” value [6]?
Answer: 0%

Question: What about the “Population Mitotic Cells (%)” value [6] of the same molecule?
Answer: 42% and 30%

Question: What about the “Population Normal (%)” value [6] of the same molecule?
Answer: 100% and 99%

Question: What about the “Population Pyknosed Nuclei (%)” value [6] of the same molecule?
Answer: 15% and 9%

Question: What about the “Population Tubulin-Different-Phenotype (%)” value [6] of the same molecule?
Answer: 2% and 3%

Question: What about the “Total Cell Count” value [6] of the same molecule?
Answer: 184 and 264

Reference: ChEMBL document CHEMBL5303300, “EUbOPEN Chemogenomics Library - Multiplex” (2023)
